These results are taken from ChEMBL document CHEMBL4765486, “Novel Nonsecosteroidal Vitamin D Receptor Modulator Combined with Gemcitabine Enhances Pancreatic Cancer Therapy through Remodeling of the Tumor Microenvironment” (J Med Chem, 2021).

For data set [1], the system named is LTC-14. In words: Inhibition of rat LTC-14 cells activation assessed as reduction in ECM deposition resulting in doxorubicin accumulation in PSC spheres pretreated with compounds followed by doxorubicin addition by laser confocal microscopy analysis. The data set is classed as functional, cell-based. Summed up:
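LTC-14 cells were grown in 3D culture to form PSC spheres and treated with compounds. Fluorescent doxorubicin was then added, and its penetration into the spheres was imaged by laser confocal microscopy. Three repeats, versus untreated control.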

Data set [2] concerns LTC-14. Put plainly: Inhibition of rat LTC-14 cells activation assessed as inhibition of PDGFA mRNA expression at 0.5 uM treated under conditioned media of DSL-6A/C1 cells for 24 hrs by q-PCR analysis. The data set is classed as functional, cell-based. A digest of the protocol:
(§1)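 LTC-14 PSCs were exposed for 24 h to conditioned medium from rat DSL-6A/C1 cancer cells containing compound at 0.5 μM. Pdgfa, Pdgfb, Fgf2, Hgf and Periodin mRNA were quantified by RT-qPCR. Three repeats, mean ± SD versus CM alone.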

Data set [3] concerns LTC-14. Put plainly: Inhibition of rat LTC-14 cells activation assessed as inhibition of PDGFB mRNA expression at 0.5 uM treated under conditioned media of DSL-6A/C1 cells for 24 hrs by q-PCR analysis. The data set is classed as functional, cell-based. A digest of the protocol:
as §1

The test system of data set [4] is LTC-14. In words: Inhibition of rat LTC-14 cells activation assessed as inhibition of Periodin-mRNA expression at 0.5 uM treated under conditioned media of DSL-6A/C1 cells for 24 hrs by q-PCR analysis. The data set is classed as functional, cell-based. A digest of the protocol:
as §1

A short description of data set [5]: Cytotoxicity against rat DSL-6A/C1 cells assessed as reduction in cell proliferation at 0.5 uM incubated for 24 hrs by MTT assay. In kind it is cell-based. The settings on record: dsl-6a/c1, 24 h.
The subject of data set [6] is LTC-14. Put plainly: Inhibition of rat LTC-14 cells interaction with DSL-6A/C1 cells in conditioned media assessed as inhibition of PDGF-A protein expression at 0.5 uM measured after 24 hrs by Western blot analysis. In kind it is functional, cell-based. A digest of the protocol: (§2)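 LTC-14 cells were treated for 24 h with DSL-6A/C1 conditioned medium plus compound (0.5 μM). Proteins were separated on 10% SDS-PAGE, transferred to PVDF and probed with rabbit anti-PDGF-A or anti-POSTN, with β-actin as loading reference.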

The subject of data set [7] is LTC-14. Put plainly: Inhibition of rat LTC-14 cells interaction with DSL-6A/C1 cells in conditioned media assessed as inhibition of POSTN protein expression at 0.5 uM measured after 24 hrs by Western blot analysis. In kind it is functional, cell-based. A digest of the protocol:
as §2

The subject of data set [8] is LTC-14. In words: Inhibition of rat LTC-14 cells activation assessed decrease in TGF-beta1 induced Acta2 mRNA expression at 0.5 uM incubated for 24 hrs by q-PCR analysis. The data set is classed as functional, cell-based. A digest of the protocol: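 Immortalized rat PSC line LTC-14, about 1×10^5 cells per well, was grown 24 h at 37 °C in 5% CO2. Cells then received compound (0.5 μM) plus TGF-β1 for 24 h; TGF-β1 is stated as 0.5 ng/mL in the text and 5 ng/mL in the methods. Col1a1 and Acta2 mRNA were measured by RT-qPCR. Mean ± SD versus TGF-β1 alone.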

The test system of data set [9] is DSL-6A/C1. Put plainly: Antiproliferative activity against rat DSL-6A/C1 cells assessed as reduction in cell viability at 0.5 uM treated with conditioned media of LTC-14 cells for 24 hrs by MTT assay. In kind it is functional, cell-based. Summed up: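 Rat pancreatic cancer DSL-6A/C1 cells were cultured in supernatant from LTC-14 PSCs (PSC-CM) with compound added at 0.5 μM for 24 h. Viability was then read by MTT: 4 h incubation with MTT (5 mg/mL stock), absorbance at 570 nm. Run in triplicate, compared with PSC-CM alone.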

Data set [10] can be described thus: Toxicity in orthotropic xenograft BALB/c nude mouse model of pancreatic cancer co-inoculated with rat DSL-6A/C1-Luc cells and LTC-14-GFP cells assessed as hypercalcemia at 500 ug/kg, ip administered once every 3 days for 12 days coadministered with gemcitabine at 100 mg/kg and measured after 3 days post last dose. The data set is classed as organism-based. The settings on record: in vivo, 0.5 mg/kg, 288 h, dose 500 µg/kg, time 12 day. A digest of the protocol:
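Orthotopic DSL-6A/C1-luci/LTC-14-GFP nude mice received gemcitabine 100 mg/kg plus compound 500 μg/kg ip for 12 days. They were sacrificed 3 days after the final dose, and serum was collected for biochemical analysis to assess hypercalcemia.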

The subject of data set [11] is LTC-14. In words: Inhibition of rat LTC-14 cells activation assessed as inhibition of Hgf mRNA expression at 0.5 uM treated under conditioned media of DSL-6A/C1 cells for 24 hrs by q-PCR analysis. The data set is classed as functional, cell-based. A digest of the protocol:
as §1

Active and inactive are the calls of the source. Unless noted, the rule behind the calls is not given here.

In the case of `CCn1cc(C(CC)(CC)c2ccc(OCC(C)O)c(C)c2)cc1C(=O)NCCN1CCN(C)CC1` (stereo unspecified), the inhibition entry in data set [1], in [2], in [3], in data set [4], in data set [6] and in [7] was “Active” each time. Also, the inhibition result in data set [8] and in data set [11] was “Active” each time. For the same compound, the Activity result in [5] and in data set [10] was “Non-Toxic” each time. In addition, in data set [9], the result was inactive.
